pEC50, pKi: −log10 of the molar value.
Legend:
[1] = target: T1, 5-hydroxytryptamine receptor 4 (Homo sapiens, UniProt Q13639); test: Binding affinity to human recombinant 5HT4 receptor
[2] = target: T1, 5-hydroxytryptamine receptor 4; test: Agonist activity at human recombinant 5HT4 receptor assessed as cAMP accumulation; format: functional
Method in brief: (§1)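 cAMP accumulation in cells expressing human recombinant 5-HT4 receptor, reported as pEC50 with intrinsic activity as % of the maximum response achieved by 5-HT.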

[3] = Half life in rat liver micrososmes; format: ADME, Microsome; conditions: liver microsomes
[4] = target: T2, 5-hydroxytryptamine receptor 3A (Homo sapiens, UniProt P46098); test: Binding affinity to human recombinant 5HT3 receptor
T2 sequence (P46098 whole entry): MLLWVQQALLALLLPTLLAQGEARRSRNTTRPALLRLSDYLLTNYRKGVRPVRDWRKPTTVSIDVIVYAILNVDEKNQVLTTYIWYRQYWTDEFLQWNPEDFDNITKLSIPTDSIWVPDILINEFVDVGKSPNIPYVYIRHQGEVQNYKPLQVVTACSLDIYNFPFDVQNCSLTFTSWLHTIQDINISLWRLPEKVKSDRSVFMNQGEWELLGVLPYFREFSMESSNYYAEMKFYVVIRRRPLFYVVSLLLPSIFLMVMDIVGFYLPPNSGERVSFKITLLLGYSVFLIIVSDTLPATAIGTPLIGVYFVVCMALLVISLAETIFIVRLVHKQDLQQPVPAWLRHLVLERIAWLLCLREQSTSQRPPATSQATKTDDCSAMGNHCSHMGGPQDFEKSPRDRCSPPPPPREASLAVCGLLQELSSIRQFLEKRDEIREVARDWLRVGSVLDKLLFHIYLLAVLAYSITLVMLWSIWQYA

[5] = Permeability across human Caco2 cells; format: ADME, cell-based; conditions: Caco-2, read-out: Kp
[6] = target: T1, 5-hydroxytryptamine receptor 4; test: Agonist activity at human recombinant 5HT4 receptor assessed as cAMP accumulation relative to 5-HT; format: functional; method in brief: as §1
[7] = target: hERG (KCNH2) (Homo sapiens, UniProt Q12809); test: Inhibition of human ERG channel at 3 uM
[8] = target: T2, 5-hydroxytryptamine receptor 3A; test: Binding affinity to serotonin 5-HT3 receptor (unknown origin)
[9] = target: T3, 5-hydroxytryptamine receptor 1A (Homo sapiens, UniProt P08908); test: Binding affinity to human serotonin 5-HT1A receptor
T3 sequence (P08908 whole entry): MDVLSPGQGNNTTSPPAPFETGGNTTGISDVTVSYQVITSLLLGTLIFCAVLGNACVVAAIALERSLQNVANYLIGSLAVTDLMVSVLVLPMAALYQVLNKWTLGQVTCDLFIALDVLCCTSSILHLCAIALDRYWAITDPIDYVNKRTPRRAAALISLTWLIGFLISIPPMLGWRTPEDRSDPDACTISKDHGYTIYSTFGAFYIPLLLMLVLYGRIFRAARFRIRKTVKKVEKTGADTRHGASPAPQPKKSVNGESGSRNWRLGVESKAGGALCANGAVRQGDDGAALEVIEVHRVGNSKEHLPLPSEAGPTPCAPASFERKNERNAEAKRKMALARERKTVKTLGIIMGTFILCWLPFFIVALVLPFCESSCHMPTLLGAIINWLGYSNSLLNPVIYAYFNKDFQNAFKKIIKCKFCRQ

[10] = target: T4, 5-hydroxytryptamine receptor 7 (Homo sapiens, UniProt P34969); test: Binding affinity to human serotonin 5-HT7 receptor
[11] = tested on: Rattus norvegicus; test: Agonist activity at 5HT4 receptor in ID dosed rat assessed as dose required to cause esophageal relaxation of 0.1 mm; format: functional
Method in brief: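 Anesthetized rats dosed intraduodenally over about 0.01–10 mg/kg. Esophageal relaxation was tracked by digital sonomicrometry as the change in inter-crystal distance (mm), n = 4–6. An ED50 was derived from the dose–response, and the dose giving a 0.1 mm relaxation response was calculated.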

[12] = target: 5-hydroxytryptamine receptor 2A (Homo sapiens, UniProt P28223); test: Binding affinity to serotonin 5-HT2A receptor (unknown origin)
[13] = target: 5-hydroxytryptamine receptor 2B (Homo sapiens, UniProt P41595); test: Binding affinity to serotonin 5-HT2B receptor (unknown origin)
[14] = target: T4, 5-hydroxytryptamine receptor 7; test: Binding affinity to serotonin 5-HT7 receptor (unknown origin)
[15] = Cardiotoxicity in dog coronary artery assessed as coronary artery constriction; format: toxicity, tissue-based, Canis lupus familiaris
[16] = target: T5, 5-hydroxytryptamine receptor 2C (Homo sapiens, UniProt P28335); test: Binding affinity to serotonin 5-HT2C receptor (unknown origin)
T5 sequence (P28335 whole entry): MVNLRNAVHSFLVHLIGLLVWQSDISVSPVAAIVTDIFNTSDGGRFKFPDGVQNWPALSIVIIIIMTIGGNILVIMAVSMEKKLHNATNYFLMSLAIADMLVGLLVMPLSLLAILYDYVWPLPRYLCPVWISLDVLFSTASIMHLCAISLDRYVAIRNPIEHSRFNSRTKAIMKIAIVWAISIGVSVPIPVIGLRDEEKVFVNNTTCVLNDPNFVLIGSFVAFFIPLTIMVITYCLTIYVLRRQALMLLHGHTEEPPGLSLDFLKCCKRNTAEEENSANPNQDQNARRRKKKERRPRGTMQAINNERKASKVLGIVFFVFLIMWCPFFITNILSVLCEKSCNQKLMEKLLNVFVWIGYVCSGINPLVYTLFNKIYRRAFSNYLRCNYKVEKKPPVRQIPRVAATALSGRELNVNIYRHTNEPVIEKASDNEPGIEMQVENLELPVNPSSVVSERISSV

[17] = target: 5-hydroxytryptamine receptor 1D (Homo sapiens, UniProt P28221); test: Binding affinity to serotonin 5-HT1D receptor (unknown origin)
Chain of 5-hydroxytryptamine receptor 1D (P28221 whole entry): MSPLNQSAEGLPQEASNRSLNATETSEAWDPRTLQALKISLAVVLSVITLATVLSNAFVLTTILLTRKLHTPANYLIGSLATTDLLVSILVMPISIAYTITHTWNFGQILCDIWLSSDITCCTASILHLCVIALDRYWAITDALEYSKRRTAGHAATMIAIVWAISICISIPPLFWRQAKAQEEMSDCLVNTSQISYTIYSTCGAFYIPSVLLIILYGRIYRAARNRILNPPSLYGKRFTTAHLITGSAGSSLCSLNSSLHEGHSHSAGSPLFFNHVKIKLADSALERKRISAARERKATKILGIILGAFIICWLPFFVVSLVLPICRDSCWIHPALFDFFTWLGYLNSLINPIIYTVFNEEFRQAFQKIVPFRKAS

Chain of hERG (KCNH2) (Q12809 whole entry): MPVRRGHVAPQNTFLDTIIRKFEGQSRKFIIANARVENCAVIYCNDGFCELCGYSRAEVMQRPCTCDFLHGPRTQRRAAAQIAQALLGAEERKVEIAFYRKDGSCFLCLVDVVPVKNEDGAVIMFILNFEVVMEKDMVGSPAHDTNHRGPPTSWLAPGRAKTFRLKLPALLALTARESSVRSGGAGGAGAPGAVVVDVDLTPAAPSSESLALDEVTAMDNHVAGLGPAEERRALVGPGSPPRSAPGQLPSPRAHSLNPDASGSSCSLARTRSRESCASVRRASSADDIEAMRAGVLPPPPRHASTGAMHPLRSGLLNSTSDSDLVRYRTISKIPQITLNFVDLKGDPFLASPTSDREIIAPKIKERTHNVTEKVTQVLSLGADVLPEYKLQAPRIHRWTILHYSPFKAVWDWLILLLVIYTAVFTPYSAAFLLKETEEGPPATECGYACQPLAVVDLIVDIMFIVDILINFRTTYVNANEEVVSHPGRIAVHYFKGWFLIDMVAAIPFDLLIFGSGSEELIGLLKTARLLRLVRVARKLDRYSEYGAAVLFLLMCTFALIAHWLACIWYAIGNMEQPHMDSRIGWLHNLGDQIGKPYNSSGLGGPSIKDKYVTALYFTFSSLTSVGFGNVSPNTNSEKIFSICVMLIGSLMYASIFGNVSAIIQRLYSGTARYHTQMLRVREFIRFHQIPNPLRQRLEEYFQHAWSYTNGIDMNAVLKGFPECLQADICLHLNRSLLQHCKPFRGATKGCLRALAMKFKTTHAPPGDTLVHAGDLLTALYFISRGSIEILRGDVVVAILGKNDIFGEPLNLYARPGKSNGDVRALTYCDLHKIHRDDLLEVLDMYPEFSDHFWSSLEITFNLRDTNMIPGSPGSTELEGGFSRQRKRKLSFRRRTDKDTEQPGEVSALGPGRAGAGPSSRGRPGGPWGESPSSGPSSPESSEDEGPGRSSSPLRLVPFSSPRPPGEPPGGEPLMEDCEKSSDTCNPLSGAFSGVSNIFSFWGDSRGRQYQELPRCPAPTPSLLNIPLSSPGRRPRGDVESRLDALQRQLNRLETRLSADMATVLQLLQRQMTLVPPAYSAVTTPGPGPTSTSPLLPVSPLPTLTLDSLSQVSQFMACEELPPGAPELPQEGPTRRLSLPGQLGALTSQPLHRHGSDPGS
T1 sequence (Q13639 whole entry): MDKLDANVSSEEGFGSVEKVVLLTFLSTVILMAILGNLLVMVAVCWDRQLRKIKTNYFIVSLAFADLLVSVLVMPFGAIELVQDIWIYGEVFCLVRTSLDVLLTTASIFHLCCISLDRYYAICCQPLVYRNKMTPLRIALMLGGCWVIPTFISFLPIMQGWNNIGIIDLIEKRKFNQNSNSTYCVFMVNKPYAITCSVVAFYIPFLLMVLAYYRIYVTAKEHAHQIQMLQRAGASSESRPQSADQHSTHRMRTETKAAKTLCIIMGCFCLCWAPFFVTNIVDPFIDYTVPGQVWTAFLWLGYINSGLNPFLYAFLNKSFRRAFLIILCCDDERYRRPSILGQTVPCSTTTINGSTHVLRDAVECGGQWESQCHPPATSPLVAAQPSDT
T4 sequence (P34969 whole entry): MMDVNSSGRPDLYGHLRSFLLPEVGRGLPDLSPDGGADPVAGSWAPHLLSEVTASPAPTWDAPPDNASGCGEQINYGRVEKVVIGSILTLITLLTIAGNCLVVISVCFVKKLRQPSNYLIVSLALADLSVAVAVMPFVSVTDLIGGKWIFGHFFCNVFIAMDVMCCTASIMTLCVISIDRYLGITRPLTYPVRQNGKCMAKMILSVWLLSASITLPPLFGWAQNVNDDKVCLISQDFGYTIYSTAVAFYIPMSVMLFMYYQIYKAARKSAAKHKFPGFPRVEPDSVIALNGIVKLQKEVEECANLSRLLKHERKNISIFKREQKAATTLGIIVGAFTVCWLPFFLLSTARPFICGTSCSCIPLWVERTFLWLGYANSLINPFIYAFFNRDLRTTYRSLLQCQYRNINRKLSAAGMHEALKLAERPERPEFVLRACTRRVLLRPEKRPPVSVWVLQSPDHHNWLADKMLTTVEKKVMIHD
Chain of 5-hydroxytryptamine receptor 2A (P28223 whole entry): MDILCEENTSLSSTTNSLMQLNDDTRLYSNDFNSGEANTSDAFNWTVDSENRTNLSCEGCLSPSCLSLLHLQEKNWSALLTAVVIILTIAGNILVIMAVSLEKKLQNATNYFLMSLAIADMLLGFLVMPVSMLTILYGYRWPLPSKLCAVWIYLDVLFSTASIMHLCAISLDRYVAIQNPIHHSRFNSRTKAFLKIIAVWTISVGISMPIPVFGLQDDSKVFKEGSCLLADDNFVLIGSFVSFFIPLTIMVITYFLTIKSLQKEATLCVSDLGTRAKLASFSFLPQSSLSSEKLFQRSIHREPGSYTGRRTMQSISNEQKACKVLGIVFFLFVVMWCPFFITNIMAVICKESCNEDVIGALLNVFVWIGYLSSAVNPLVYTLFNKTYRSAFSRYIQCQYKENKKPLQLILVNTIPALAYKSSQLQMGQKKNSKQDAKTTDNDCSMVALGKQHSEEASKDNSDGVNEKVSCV
Chain of 5-hydroxytryptamine receptor 2B (P41595 whole entry): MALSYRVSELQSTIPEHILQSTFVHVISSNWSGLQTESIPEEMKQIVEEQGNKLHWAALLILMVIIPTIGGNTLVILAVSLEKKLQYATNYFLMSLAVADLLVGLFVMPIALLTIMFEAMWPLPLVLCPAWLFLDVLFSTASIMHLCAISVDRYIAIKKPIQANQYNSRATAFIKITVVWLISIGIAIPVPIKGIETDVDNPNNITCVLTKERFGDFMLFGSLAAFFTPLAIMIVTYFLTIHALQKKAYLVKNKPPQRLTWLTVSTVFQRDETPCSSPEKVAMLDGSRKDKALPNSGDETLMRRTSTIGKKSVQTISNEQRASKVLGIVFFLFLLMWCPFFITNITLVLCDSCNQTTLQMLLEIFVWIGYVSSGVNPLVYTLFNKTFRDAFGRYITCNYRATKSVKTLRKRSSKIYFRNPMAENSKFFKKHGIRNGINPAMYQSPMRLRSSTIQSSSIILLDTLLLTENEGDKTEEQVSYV

Structure (SMILES) | pKi [1] | pEC50 [2] | half-life [3] [h] | pKi [4] | Papp [5] [×10⁻⁶ cm/s] | Intrinsic activity [6] [%] | other results
CC(=O)N1CCN(CCN2CCC(CNC(=O)c3cccc4nc(C(C)C)[nH]c34)CC2)CC1 | 8.30 | 8.50 | > 1.5 | 4.40 | – | – | –
CC(C)c1nc2cccc(C(=O)NCC3CCN(CC(O)CN(C)S(C)(=O)=O)CC3)c2[nH]1 (stereo not given) | 8.90 | 9.40 | > 1.5 | 4.10 | 1 | – | –
COC(=O)N1CCN(CCN2CCC(CNC(=O)c3cccc4[nH]c(C(C)C)nc34)CC2)CC1 | 8.80 | 8.80 | > 1.5 | 4.10 | 9 | 72 | –
CC(=O)N1CCC(CN2CCC(CNC(=O)c3cccc4[nH]c(C(C)C)nc34)CC2)CC1 | 9.00 | 8.80 | > 1.5 | 4.00 | 6 | 87 | inhibition at 3 µM [7]: 22%
CC(=O)N(C)CC(O)CN1CCC(CNC(=O)c2cccc3nc(C(C)C)[nH]c23)CC1 (stereo not given) | 8.40 | 8.80 | > 1.5 | 4.20 | – | – | –
CS(=O)(=O)N1CCN(CC(O)CN2CCC(CNC(=O)c3cccc4nc[nH]c34)CC2)CC1 (stereo not given) | 8.20 | 8.00 | – | 4.30 | – | – | –
CCc1nc2c(C(=O)NCC3CCN(CC(O)CN4CCN(S(C)(=O)=O)CC4)CC3)cccc2[nH]1 (stereo not given) | 9.30 | 9.00 | – | 4.10 | – | 22 | –
CS(=O)(=O)N1CCN(CC(O)CN2[C@@H]3CC[C@H]2C[C@@H](NC(=O)c2cccc4[nH]cnc24)C3)CC1 (stereo not given in full) | – | – | – | – | – | 54 | –
CS(=O)(=O)N1CCN(CC(O)CN2CCC(NC(=O)c3cccc4[nH]cnc34)CC2)CC1 (stereo not given) | 6.60 | 6.20 | – | 4.20 | – | 7 | –
CC(C)c1nc2c(C(=O)NCC3CCN(CCN4CCN(S(C)(=O)=O)CC4)CC3)cccc2[nH]1 | 9.10 | 9.10 | > 1.5 | 4.00 | 4 | 64 | –
CC(=O)N(C)CC(O)CN1CCC(CNC(=O)c2cccc3[nH]c(C(C)C)nc23)CC1 (stereo not given) | – | – | – | – | – | 64 | –
CC(C)c1nc2c(C(=O)NCC3CCN(CC(O)CN4CCN(S(C)(=O)=O)CC4)CC3)cccc2[nH]1 (stereo not given) | 9.30 | 9.20 | > 1.5 | 4.10 | 0.2 | 61 | inhibition at 3 µM [7]: 5%
COC(=O)N(C)CC(O)CN1CCC(CNC(=O)c2cccc3nc(C(C)C)[nH]c23)CC1 (stereo not given) | 8.40 | 8.70 | 1.32 | 4.30 | 2 | – | –
CC(C)c1nc2c(C(=O)NCC3CCN(CC(O)CN(C)S(C)(=O)=O)CC3)cccc2[nH]1 (stereo not given) | – | – | – | – | – | 83 | –
CS(=O)(=O)N1CCN(CC(O)CN2[C@@H]3CC[C@H]2C[C@@H](NC(=O)c2cccc4nc[nH]c24)C3)CC1 (stereo not given in full) | 6.50 | 6.60 | – | 4.70 | – | – | –
CCCCCNC(=N)N/N=C/c1c[nH]c2ccc(OC)cc12 [TEGASEROD] | – | – | > 1.5 | 5.60 | – | – | pKi [12]: > 7.00; pKi [13]: > 8.70; pKi [14]: > 7.00; Activity [15]: Toxic; Activity [11]: 2.43 mg/kg; pKi [16]: > 7.00; pKi [17]: > 7.00

The next lines start with results.

pKi [1] | pEC50 [2] | half-life [3] [h] | pKi [4] | Papp [5] [×10⁻⁶ cm/s] | Intrinsic activity [6] [%] | Structure (SMILES) | other results
8.90 | 8.80 | – | 4.80 | – | 41 | CS(=O)(=O)N1CCN(CC(O)CN2CCC(CNC(=O)c3cccc4[nH]c(-c5ccccc5)nc34)CC2)CC1 (stereo not given) | –
– | – | – | – | – | 76 | CC(=O)N1CCN(CCN2CCC(CNC(=O)c3cccc4[nH]c(C(C)C)nc34)CC2)CC1 | –
– | – | – | – | – | 64 | COC(=O)N(C)CC(O)CN1CCC(CNC(=O)c2cccc3[nH]c(C(C)C)nc23)CC1 (stereo not given) | –
9.50 | – | – | 5.90 | – | 0 | CC(C)c1nc2c(C(=O)NCC3CCN(CC(O)CN4CCN(S(C)(=O)=O)CC4)CC3)cc(Cl)cc2[nH]1 (stereo not given) | –
– | – | 0.783 | 5.70 | – | 71 | COc1cc(N)c(Cl)cc1C(=O)NC1CCN(CCCOc2ccc(F)cc2)CC1OC (racemic) [CISAPRIDE] | pKi [8]: 5.70; pKi [9]: 6.10; pKi [10]: 6.00; Activity [11]: 2.66 mg/kg
– | – | – | – | – | 59 | CC(F)(F)c1nc2c(C(=O)NCC3CCN(CC(O)CN4CCN(S(C)(=O)=O)CC4)CC3)cccc2[nH]1 (stereo not given) | –
– | – | – | – | – | 94 | CC(C)(C)c1nc2c(C(=O)NCC3CCN(CC(O)CN4CCN(S(C)(=O)=O)CC4)CC3)cccc2[nH]1 (stereo not given) | –
9.30 | 9.00 | 1.47 | 4.00 | 5 | 63 | CC(C)c1nc2c(C(=O)NCC3CCN(CC4CCN(S(C)(=O)=O)CC4)CC3)cccc2[nH]1 | inhibition at 3 µM [7]: 8%
– | – | – | – | – | 6 | CS(=O)(=O)N1CCN(CC(O)CN2CCC(CNC(=O)c3cccc4[nH]cnc34)CC2)CC1 (stereo not given) | –
7.90 | 8.50 | > 1.5 | 4.40 | 0.5 | – | CC(C)(C)c1nc2cccc(C(=O)NCC3CCN(CC(O)CN4CCN(S(C)(=O)=O)CC4)CC3)c2[nH]1 (stereo not given) | –
9.30 | 9.20 | > 1.5 | 4.30 | 2.1 | 64 | CS(=O)(=O)N1CCN(CC(O)CN2CCC(CNC(=O)c3cccc4[nH]c(C5CC5)nc34)CC2)CC1 (stereo not given) | –
8.70 | 9.10 | – | 5.10 | – | – | CC(F)(F)c1nc2cccc(C(=O)NCC3CCN(CC(O)CN4CCN(S(C)(=O)=O)CC4)CC3)c2[nH]1 (stereo not given) | –

— ChEMBL document CHEMBL2401700, “Discovery of TD-8954, a clinical stage 5-HT(4) receptor agonist with gastrointestinal prokinetic properties” (Bioorg Med Chem Lett, 2013)
